Data published in ChEMBL document CHEMBL3091328, “Synthesis, DNA-binding abilities and anticancer activities of triazole-pyrrolo[2,1-c][1,4]benzodiazepines hybrid scaffolds” (Bioorg Med Chem Lett, 2013).
Active and inactive are the calls of the source. No cut-off for these calls is given here.

Experiments:
[1] = Cytotoxicity against human skin fibroblasts assessed as cell survival at 5 uM after 24 hrs by MTT assay relative to control; design: species or system Skin fibroblast; conditions: read-out: Survival
Outline: (§1)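 Cells exposed to agent at 5 µM for 24 h, then growth and viability measured by MTT assay. Survival given as percent of untreated control.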

A-375 [2] = assay: Cytotoxicity against human A375 cells assessed as cell survival at 5 uM after 24 hrs by MTT assay relative to control; assay type: functional; conditions: A-375, 24 h, read-out: Survival; outline: as §1
A2058 = assay: Cytotoxicity against human A2058 cells assessed as cell survival at 5 uM after 24 hrs by MTT assay relative to control; assay type: functional; conditions: A2058, 24 h, read-out: Survival; outline: as §1
A-375 [3] = assay: Cell cycle arrest in human A375 cells assessed as accumulation at G2/M phase after 24 hrs by propidium iodide staining-based flow cytometry (reference value: 15.2 +/- 0.6%); assay type: functional
A-375 [4] = assay: Cell cycle arrest in human A375 cells assessed as accumulation at S phase after 24 hrs by propidium iodide staining-based flow cytometry (reference value: 11.8 +/- 0.1%); assay type: functional
B16 = assay: Cytotoxicity against mouse B16 cells assessed as cell survival at 5 uM after 24 hrs by MTT assay relative to control; assay type: functional; conditions: B16, 24 h, read-out: Survival; outline: as §1
HEK-293T = assay: Cytotoxicity against human 293T cells assessed as cell survival at 5 uM after 24 hrs by MTT assay relative to control; assay type: functional; conditions: read-out: Survival; outline: as §1
A-375 [5] = assay: Cell cycle arrest in human A375 cells assessed as accumulation at sub-G1 phase after 24 hrs by propidium iodide staining-based flow cytometry (reference value: 7.7 +/- 0.1%); assay type: functional
A-375 [6] = assay: Cell cycle arrest in human A375 cells assessed as accumulation at G1 phase after 24 hrs by propidium iodide staining-based flow cytometry (reference value: 65.3 +/- 0.1%); assay type: functional
[7] = Cytotoxicity against human RPMI7951 cells assessed as cell survival at 5 uM after 24 hrs by MTT assay relative to control; assay type: functional; conditions: RPMI-7951, 24 h, read-out: Survival; outline: as §1
Ca9-22 = assay: Cytotoxicity against human Ca9-22 cells assessed as cell survival at 5 uM after 24 hrs by MTT assay relative to control; assay type: functional; conditions: Ca9-22, 24 h, read-out: Survival; outline: as §1
A-375 [8] = assay: Cytotoxicity against human A375 cells assessed as cell survival at 1 to 5 uM after 12 hrs by MTT assay relative to control; assay type: functional, cell-based
Outline: (§2)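 A375 cells seeded at 10,000 per well, attached overnight, then exposed in triplicate to 0, 1, 3 or 5 μM for 0, 12 or 24 h; viability by MTT absorbance versus untreated control; IC50 taken as mean of dose-response curves from three experiments.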

A549 = assay: Cytotoxicity against human A549 cells assessed as cell survival at 5 uM after 24 hrs by MTT assay relative to control; assay type: functional; conditions: A549, 24 h, read-out: Survival; outline: as §1
A-375 [9] = assay: Induction of apoptosis in human A375 cells at 5 uM after 24 hrs by AnnexinV-FITC/propidium iodide staining-based fluorimetric analysis (reference value: 2.6%); assay type: functional
A-375 [10] = assay: Induction of apoptosis in human A375 cells assessed as cleavage of PARP after 24 hrs by Western blotting analysis; assay type: functional, cell-based
Outline: (§3)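 Lysates from A375 cells exposed 24 h to 5 μM, or to a range of concentrations, immunoblotted with specific antibodies against Bcl-2, Bcl-xL, Bax, Bad, caspase-3 and PARP; actin probed as loading control; three separate experiments.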

A-375 [11] = assay: Induction of apoptosis in human A375 cells assessed as increase in Bax protein level after 24 hrs by Western blotting analysis; assay type: functional, cell-based; outline: as §3
A-375 [12] = assay: Cytotoxicity against human A375 cells assessed as cell survival after 12 to 24 hrs by MTT assay relative to control; assay type: functional, cell-based; outline: as §2
A-375 [13] = assay: Induction of apoptosis in human A375 cells assessed as increase in Bax protein level at 5 uM after 24 hrs by Western blotting analysis; assay type: functional, cell-based; outline: as §3
A-375 [14] = assay: Induction of apoptosis in human A375 cells assessed as decrease in Bcl-2 protein level after 24 hrs by Western blotting analysis; assay type: functional, cell-based; outline: as §3
Escherichia coli = assay: Binding affinity to Escherichia coli pBR322 DNA assessed as DNA unwinding at 10 to 1000 uM after 12 hrs by agarose gel electrophoresis
Outline: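 Negatively supercoiled pBR322 plasmid (0.4 μg) incubated 12 h in TE buffer with increasing compound concentrations (0–1000 μM); samples run 2.5 h on 1% agarose gel; unwinding read as reduced mobility.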

A-375 [15] = assay: Cytotoxicity against human A375 cells assessed as cell survival at 1 to 5 uM by MTT assay relative to control; assay type: functional, cell-based; conditions: TDE = time-dependent effect; outline: as §2
A-375 [16] = assay: Induction of apoptosis in human A375 cells assessed as increase in Bad protein level after 24 hrs by Western blotting analysis; assay type: functional, cell-based; outline: as §3
A-375 [17] = assay: Downregulation of cyclin D1 mRNA expression in human A375 cells at 5 uM after 24 hrs by RT-PCR analysis; assay type: functional, cell-based
Outline: (§4)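 A375 cells treated 24 h at 5 μM; p53, p21, p27 and cyclin D1 transcripts quantified by qPCR, normalised to β-actin in each sample, compared with control.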

A-375 [18] = assay: Induction of apoptosis in human A375 cells assessed as cleavage of caspase-3 after 24 hrs by Western blotting analysis; assay type: functional, cell-based; outline: as §3
A-375 [19] = assay: Upregulation of p27 mRNA expression in human A375 cells at 5 uM after 24 hrs by RT-PCR analysis; assay type: functional, cell-based; outline: as §4
A-375 [20] = assay: Induction of apoptosis in human A375 cells assessed as increase in Bad protein level at 5 uM after 24 hrs by Western blotting analysis; assay type: functional, cell-based; outline: as §3
A-375 [21] = assay: Induction of apoptosis in human A375 cells assessed as decrease in Bcl-2 protein level at 5 uM after 24 hrs by Western blotting analysis; assay type: functional, cell-based; outline: as §3
A-375 [22] = assay: Induction of apoptosis in human A375 cells assessed as decrease in Bcl-XL protein level at 5 uM after 24 hrs by Western blotting analysis; assay type: functional, cell-based; outline: as §3
A-375 [23] = assay: Upregulation of p53 mRNA expression in human A375 cells at 5 uM after 24 hrs by RT-PCR analysis; assay type: functional, cell-based; outline: as §4
A-375 [24] = assay: Induction of apoptosis in human A375 cells assessed as decrease in Bcl-XL protein level after 24 hrs by Western blotting analysis; assay type: functional, cell-based; outline: as §3
A-375 [25] = assay: Upregulation of p21 mRNA expression in human A375 cells at 5 uM after 24 hrs by RT-PCR analysis; assay type: functional, cell-based; outline: as §4

| SMILES | viability at 24 h, 5 µM [1] | viability at 5 µM (A-375 [2]) | viability at 5 µM (A2058) | Activity (A-375 [3]) | Activity (A-375 [4]) | viability at 5 µM (B16) | viability at 5 µM (HEK-293T) | Activity (A-375 [5]) | Activity (A-375 [6]) | viability at 5 µM [7] | viability at 5 µM (Ca9-22) | Activity (A-375 [8]) | viability at 5 µM (A549) | Activity (A-375 [9]) | Activity (A-375 [12]) | Activity (A-375 [13]) | Activity (A-375 [15]) | Activity (A-375 [17]) | Activity (A-375 [19]) | Activity (A-375 [20]) | further results |
| --- | --- | --- | --- | --- | --- | --- | --- | --- | --- | --- | --- | --- | --- | --- | --- | --- | --- | --- | --- | --- | --- |
| COc1cc2c(cc1OC/C=C/Cn1cc(-c3ccccc3OC)nn1)N=C[C@@H]1CCCN1C2=O | 100% | 58.4% | 57.9% | 5.1% | 8.1% | 98.9% | 55% | 17.3% | 69.5% | 83% | 95.6% | inactive | 91% |  |  |  |  |  |  |  |  |
| COc1cccc(-c2cn(C/C=C/COc3cc4c(cc3OC)C(=O)N3CCC[C@H]3C=N4)nn2)c1 | 107% | 58.3% | 62.8% | 3.5% | 7.5% | 107% | 40% | 17.6% | 71.4% | 87.2% | 97.5% | inactive | 86% |  |  |  |  |  |  |  |  |
| COc1cc2c(cc1OC/C=C\Cn1cc(-c3ccccc3)nn1)N=C[C@@H]1CCCN1C2=O | 87.7% | 22.4% | 45.7% | 2.2% | 5.9% | 33.9% | 74.1% | 8.9% | 83% | 55.9% | 25.6% | inactive | 65.6% | 23.1% | Dose-dependent effect | Active | tde | Active | Active | Active | Activity (A-375 [10]): Dose-dependent effect; Activity (A-375 [11]): Dose-dependent effect; Activity (A-375 [14]): Dose-dependent effect; Activity (Escherichia coli): Active; Activity (A-375 [16]): Dose-dependent effect; Activity (A-375 [18]): Dose-dependent effect; Activity (A-375 [21]): Active; Activity (A-375 [22]): Active; Activity (A-375 [23]): Active; Activity (A-375 [24]): Dose-dependent effect; Activity (A-375 [25]): Active |
| COc1cc2c(cc1OC/C=C\Cn1cc(-c3ccccc3OC)nn1)N=C[C@@H]1CCCN1C2=O | 84.7% | 58.4% | 63.1% | 1.3% | 5.1% | 66.3% | 51.1% | 11.7% | 81.9% | 75.1% | 105% | inactive | 102% | 11.1% | Dose-dependent effect | Active | tde | Active | Active | Active | Activity (A-375 [21]): Active; Activity (A-375 [22]): Active; Activity (A-375 [23]): Active; Activity (A-375 [25]): Active |
